Test results published in ChEMBL document CHEMBL5653631, “A Potent and Selective ULK1 Inhibitor Suppresses Autophagy and Sensitizes Cancer Cells to Nutrient Stress” (iScience, 2018).
Each block holds one molecule with its values, some of them ahead of it.

Key:
[1] = target: T1, G protein-coupled receptor kinase 3 (Homo sapiens) (UniProt P35626); test: Inhibition of human recombinant BARK2 at 500 nM in presence of ATP by radiometric assay relative to control
T1 sequence (whole entry): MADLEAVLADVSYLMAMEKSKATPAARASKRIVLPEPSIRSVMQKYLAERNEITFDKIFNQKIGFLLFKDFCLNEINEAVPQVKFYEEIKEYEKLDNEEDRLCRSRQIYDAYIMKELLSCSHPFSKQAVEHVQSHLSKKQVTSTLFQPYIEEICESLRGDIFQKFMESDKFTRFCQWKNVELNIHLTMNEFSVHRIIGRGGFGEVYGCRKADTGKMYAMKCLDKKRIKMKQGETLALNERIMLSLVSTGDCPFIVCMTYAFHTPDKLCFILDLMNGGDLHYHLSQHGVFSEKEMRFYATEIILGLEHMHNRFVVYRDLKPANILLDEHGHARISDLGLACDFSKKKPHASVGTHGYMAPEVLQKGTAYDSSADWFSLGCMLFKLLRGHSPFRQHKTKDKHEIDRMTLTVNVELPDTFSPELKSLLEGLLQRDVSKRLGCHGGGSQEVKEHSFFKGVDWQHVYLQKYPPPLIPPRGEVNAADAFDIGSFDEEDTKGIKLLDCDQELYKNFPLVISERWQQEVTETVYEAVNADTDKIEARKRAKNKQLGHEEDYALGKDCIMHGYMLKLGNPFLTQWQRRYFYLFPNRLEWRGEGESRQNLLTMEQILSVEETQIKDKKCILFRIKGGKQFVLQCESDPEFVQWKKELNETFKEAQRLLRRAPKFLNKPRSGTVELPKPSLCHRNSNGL
Procedure, shortened: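 Part of a radiometric in vitro activity panel of 327 recombinant human kinases. Each kinase was tested in duplicate at one inhibitor concentration. Activity remaining was expressed as a percentage of the vehicle control, and percent inhibition was taken as 100 minus that value.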

[2] = target: Death-associated protein kinase 1 (Homo sapiens) (UniProt P53355); test: Inhibition of human recombinant DAPK1 at 500 nM in presence of ATP by radiometric assay relative to control
[3] = target: T2, Activin receptor type-1B (Homo sapiens) (UniProt P36896); test: Inhibition of human recombinant ALK4 at 40 nM in presence of ATP by radiometric assay relative to control
T2 sequence (whole entry): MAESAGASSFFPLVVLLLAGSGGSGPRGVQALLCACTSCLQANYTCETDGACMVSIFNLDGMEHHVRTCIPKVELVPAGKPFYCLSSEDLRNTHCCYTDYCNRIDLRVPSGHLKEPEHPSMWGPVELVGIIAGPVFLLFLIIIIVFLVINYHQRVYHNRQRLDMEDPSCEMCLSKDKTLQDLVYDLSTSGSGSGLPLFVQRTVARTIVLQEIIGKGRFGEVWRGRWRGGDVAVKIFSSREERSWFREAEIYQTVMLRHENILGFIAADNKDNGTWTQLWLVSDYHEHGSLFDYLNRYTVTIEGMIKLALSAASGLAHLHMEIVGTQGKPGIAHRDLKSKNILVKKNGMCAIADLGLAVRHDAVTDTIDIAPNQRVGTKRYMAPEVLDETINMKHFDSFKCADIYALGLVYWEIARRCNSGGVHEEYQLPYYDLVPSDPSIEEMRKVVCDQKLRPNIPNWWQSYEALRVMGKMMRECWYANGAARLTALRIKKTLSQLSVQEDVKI
Procedure, shortened: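 Panel of 327 recombinant human kinases, each assayed in vitro by radiometric activity assay in duplicate at a single inhibitor concentration per compound, chosen with reference to its ULK1 inhibition. Activity remaining was expressed as percent of vehicle control, and percent inhibition was calculated as 100 minus percent activity remaining.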

[4] = target: T3, cGMP-dependent protein kinase 1 (Homo sapiens) (UniProt Q13976); test: Inhibition of human recombinant PKG1 at 40 nM related to control ULK1
T3 sequence (whole entry): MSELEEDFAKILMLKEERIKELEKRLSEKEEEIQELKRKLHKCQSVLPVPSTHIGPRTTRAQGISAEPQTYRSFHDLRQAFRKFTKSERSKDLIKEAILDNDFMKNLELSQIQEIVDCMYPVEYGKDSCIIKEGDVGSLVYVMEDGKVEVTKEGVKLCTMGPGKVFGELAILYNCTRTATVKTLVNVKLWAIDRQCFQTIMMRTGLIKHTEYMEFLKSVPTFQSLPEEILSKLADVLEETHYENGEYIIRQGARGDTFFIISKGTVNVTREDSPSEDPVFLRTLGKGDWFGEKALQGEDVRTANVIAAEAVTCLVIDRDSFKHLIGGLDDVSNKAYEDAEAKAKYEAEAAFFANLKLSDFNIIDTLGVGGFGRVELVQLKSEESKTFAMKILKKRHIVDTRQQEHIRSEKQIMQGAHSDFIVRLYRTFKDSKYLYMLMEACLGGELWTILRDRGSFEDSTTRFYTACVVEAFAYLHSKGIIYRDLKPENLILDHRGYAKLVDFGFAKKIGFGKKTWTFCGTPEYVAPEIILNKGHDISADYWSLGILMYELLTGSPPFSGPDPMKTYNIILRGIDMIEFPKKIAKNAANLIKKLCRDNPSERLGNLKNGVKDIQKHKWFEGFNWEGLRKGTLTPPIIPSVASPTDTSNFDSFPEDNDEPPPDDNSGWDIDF

[5] = target: Dual specificity protein kinase CLK3 (Homo sapiens) (UniProt P49761); test: Inhibition of human recombinant CLK3 at 15 nM related to control ULK1
[6] = target: Serine/threonine-protein kinase ULK1 (Homo sapiens, UniProt O75385); test: Inhibition of ULK1 phosphorylation at Ser15 residue in HEK293 cells incubated for 1 hr by chemiluminescence based immunoblotting analysis; type: cell-based, HEK293T
[7] = target: Insulin receptor-related protein (Homo sapiens) (UniProt P14616); test: Inhibition of human recombinant IRR at 15 nM related to control ULK1
[8] = target: Serine/threonine-protein kinase MRCK beta (Homo sapiens) (UniProt Q9Y5S2); test: Inhibition of human recombinant MRCKb at 15 nM in presence of ATP by radiometric assay relative to control
[9] = target: Tyrosine-protein kinase Yes (Homo sapiens) (UniProt P07947); test: Inhibition of human recombinant YES at 15 nM related to control ULK1
[10] = target: Ephrin type-A receptor 4 (Homo sapiens) (UniProt P54764); test: Inhibition of human recombinant EphA4 at 15 nM in presence of ATP by radiometric assay relative to control
Chain of Ephrin type-A receptor 4 (Homo sapiens) (P54764 whole entry): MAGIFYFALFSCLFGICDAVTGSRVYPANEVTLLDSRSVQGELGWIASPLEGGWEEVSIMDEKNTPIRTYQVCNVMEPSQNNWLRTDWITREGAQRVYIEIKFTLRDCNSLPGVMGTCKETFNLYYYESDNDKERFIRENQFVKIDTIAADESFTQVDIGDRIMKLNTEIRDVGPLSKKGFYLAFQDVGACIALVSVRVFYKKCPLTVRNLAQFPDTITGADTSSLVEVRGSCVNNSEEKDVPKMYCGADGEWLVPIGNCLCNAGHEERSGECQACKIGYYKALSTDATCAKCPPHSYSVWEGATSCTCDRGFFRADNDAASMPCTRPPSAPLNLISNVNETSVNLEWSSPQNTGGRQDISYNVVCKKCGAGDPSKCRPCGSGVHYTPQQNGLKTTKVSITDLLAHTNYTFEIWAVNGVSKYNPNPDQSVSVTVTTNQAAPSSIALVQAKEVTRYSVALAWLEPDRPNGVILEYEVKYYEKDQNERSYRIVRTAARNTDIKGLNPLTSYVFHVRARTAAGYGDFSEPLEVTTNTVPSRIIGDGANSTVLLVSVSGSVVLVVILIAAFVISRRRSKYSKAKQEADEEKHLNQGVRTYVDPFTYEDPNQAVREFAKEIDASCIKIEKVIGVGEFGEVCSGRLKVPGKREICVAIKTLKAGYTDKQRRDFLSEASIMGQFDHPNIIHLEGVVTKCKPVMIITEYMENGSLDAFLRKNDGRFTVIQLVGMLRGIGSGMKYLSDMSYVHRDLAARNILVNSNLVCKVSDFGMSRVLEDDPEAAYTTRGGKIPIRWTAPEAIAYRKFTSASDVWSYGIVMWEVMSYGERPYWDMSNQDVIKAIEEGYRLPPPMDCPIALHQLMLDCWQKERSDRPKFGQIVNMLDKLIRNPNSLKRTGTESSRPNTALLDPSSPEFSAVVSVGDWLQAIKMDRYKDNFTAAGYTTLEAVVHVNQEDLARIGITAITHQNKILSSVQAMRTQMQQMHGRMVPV

Chain of Serine/threonine-protein kinase ULK1 (O75385 whole entry): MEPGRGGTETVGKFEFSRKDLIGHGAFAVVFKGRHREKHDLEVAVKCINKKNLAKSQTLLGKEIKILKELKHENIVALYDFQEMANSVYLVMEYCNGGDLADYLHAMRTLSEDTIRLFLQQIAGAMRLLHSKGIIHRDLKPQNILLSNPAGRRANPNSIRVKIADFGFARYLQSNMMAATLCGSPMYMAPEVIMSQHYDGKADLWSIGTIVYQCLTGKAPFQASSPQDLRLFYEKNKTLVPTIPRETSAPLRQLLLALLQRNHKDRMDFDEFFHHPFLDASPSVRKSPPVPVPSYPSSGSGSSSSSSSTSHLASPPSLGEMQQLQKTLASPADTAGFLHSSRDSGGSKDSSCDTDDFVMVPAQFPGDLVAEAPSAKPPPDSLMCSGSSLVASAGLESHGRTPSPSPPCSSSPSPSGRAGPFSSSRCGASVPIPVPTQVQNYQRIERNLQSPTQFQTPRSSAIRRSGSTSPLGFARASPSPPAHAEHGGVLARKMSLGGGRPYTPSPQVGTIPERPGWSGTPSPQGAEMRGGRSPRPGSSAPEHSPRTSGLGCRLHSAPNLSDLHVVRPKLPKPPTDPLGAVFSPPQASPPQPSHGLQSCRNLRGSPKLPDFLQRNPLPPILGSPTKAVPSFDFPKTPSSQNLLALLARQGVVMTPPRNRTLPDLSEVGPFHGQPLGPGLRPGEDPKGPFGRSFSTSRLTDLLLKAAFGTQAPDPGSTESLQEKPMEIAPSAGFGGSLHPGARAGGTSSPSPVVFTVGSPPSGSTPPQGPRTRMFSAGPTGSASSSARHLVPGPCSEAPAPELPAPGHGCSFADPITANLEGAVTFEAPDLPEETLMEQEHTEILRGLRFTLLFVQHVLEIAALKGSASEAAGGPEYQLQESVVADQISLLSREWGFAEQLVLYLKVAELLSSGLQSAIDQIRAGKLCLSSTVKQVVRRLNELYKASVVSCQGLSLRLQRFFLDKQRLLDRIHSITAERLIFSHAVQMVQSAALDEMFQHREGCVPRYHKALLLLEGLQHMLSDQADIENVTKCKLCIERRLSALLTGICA
Chain of Death-associated protein kinase 1 (Homo sapiens) (P53355 whole entry, looked up): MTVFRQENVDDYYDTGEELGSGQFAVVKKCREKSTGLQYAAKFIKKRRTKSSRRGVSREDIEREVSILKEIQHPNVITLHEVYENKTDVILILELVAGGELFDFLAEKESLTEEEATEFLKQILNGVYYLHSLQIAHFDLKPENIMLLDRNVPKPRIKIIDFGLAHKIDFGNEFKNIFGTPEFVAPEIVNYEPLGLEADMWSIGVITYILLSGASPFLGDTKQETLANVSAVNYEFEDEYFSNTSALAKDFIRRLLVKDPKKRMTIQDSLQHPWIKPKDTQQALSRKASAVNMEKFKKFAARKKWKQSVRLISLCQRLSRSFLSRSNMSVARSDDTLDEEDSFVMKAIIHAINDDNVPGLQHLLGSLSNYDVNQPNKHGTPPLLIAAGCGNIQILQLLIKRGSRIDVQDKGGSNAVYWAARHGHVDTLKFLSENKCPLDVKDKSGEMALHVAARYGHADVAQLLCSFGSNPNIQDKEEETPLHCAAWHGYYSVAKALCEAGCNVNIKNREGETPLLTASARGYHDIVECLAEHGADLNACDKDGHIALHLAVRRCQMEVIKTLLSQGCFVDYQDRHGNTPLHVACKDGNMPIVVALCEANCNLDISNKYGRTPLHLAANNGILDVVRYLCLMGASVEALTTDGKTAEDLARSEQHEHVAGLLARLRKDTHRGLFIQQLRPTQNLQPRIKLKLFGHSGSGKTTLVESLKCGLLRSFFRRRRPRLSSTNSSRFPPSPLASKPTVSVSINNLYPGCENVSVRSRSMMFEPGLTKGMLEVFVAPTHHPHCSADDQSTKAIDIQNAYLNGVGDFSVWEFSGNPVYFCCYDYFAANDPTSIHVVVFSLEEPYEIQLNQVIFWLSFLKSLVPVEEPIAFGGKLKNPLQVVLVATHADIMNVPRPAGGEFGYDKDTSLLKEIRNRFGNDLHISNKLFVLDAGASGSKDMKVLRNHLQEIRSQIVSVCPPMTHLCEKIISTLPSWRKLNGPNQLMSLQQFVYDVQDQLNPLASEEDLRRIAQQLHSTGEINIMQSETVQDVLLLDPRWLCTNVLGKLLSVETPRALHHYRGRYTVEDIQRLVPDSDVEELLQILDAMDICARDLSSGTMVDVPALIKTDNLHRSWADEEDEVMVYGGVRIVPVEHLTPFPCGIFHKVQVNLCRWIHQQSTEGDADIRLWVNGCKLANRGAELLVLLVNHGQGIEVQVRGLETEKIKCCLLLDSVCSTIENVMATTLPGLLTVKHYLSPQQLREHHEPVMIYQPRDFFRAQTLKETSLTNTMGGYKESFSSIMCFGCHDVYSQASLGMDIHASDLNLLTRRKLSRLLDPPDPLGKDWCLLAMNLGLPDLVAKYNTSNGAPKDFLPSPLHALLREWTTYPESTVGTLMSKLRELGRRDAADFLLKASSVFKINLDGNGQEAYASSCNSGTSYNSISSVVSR
Chain of Insulin receptor-related protein (Homo sapiens) (P14616 27-742 limits assumed): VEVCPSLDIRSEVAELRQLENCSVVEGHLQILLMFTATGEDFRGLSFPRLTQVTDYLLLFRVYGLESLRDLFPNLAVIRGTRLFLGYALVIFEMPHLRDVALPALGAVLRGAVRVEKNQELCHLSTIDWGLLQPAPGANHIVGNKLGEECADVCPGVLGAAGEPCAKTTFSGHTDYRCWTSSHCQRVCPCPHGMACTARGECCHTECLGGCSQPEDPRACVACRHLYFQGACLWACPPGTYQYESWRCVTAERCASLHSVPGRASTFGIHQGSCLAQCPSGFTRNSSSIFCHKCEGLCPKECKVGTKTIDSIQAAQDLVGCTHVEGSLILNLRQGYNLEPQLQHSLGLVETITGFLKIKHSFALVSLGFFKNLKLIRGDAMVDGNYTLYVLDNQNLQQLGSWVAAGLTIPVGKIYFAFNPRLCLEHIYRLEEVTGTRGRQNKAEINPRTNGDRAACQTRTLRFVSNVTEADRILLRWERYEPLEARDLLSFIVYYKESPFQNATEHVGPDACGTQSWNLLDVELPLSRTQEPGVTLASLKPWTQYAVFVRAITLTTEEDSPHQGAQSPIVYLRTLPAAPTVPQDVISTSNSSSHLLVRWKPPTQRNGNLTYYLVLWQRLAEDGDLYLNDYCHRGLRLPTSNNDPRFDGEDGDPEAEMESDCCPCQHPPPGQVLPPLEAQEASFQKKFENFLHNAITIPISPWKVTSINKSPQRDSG
Chain of Insulin receptor-related protein (Homo sapiens) (P14616 747-1297 limits assumed): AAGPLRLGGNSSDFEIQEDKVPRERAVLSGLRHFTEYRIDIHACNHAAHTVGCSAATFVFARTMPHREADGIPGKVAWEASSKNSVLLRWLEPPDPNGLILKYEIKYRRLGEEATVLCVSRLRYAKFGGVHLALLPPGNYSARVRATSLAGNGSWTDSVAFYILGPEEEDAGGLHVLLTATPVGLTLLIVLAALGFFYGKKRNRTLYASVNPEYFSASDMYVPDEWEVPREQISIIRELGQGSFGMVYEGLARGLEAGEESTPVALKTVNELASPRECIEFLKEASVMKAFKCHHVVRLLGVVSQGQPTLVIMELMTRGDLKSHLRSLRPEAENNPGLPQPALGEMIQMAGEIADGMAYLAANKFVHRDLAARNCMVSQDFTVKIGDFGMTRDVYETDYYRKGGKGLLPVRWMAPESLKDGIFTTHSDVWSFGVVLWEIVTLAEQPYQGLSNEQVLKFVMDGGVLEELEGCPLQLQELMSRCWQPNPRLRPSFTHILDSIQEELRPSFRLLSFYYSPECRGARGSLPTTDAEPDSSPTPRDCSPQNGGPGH

- inhibition [1]: 7%
Compound: CNC(=O)c1ccccc1Oc1nc(Nc2cc(OC)c(OC)c(OC)c2)ncc1Br
- inhibition [2]: 0%

- inhibition [3]: 0%
- fold change (FC) [4]: 0.08
Compound: O=C(N[C@@H](C1CC1)C(F)(F)F)c1cc(-c2cnn3cc(-c4ccc(F)cc4)cnc23)cs1

- fold change (FC) [5]: 0.01
- EC50 [6]: 83 nM
- fold change (FC) [7]: 0.02
- inhibition [8]: 6%
- fold change (FC) [9]: 0.86
- inhibition [10]: 0%
Compound: CC(C)[C@H](NC(=O)c1cc(-c2cnn3cc(-c4ccc(OCCN5CCCCC5)cc4)cnc23)cs1)C(F)(F)F
